Our source for the IC50 and Ki values is ChEMBL document CHEMBL5107952, “Synthesis of low-molecular weight fucoidan derivatives and their binding abilities to SARS-CoV-2 spike proteins” (RSC Med Chem, 2021).

What all share (format): cell-based, Severe acute respiratory syndrome coronavirus 2
Experiment [1] can be described thus: Competitive inhibition of biotinylated heparin binding to His-tagged SARS-COV-2 B.1.351 variant recombinant spike glycoprotein D80A/D215G/K417N/E484K/N501Y/D614G/A701V mutant expressed in Expi293F cells incubated for 120 sec by biolayer interferometry streptavidin sensor based assay. The gist of the method:
(§1)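 Same heparin-competition BLI format with variant S proteins (B.1.1.7, B.1.351, P.1). Biotinylated heparin sat on streptavidin sensors, and S protein (1 μM) was in TBS (20 mM Tris, pH 7.4, 0.02% BSA). Bound (%) was read from the BLI signal. IC50 was fitted and converted to Ki via Cheng–Prusoff.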
(In general: BLI is a label-free optical method that tracks binding on a fibre tip over time.)

Experiment [2] can be described thus: Competitive inhibition of biotinylated heparin binding to His-tagged SARS-COV-2 P.1 variant recombinant spike glycoprotein L18F/T20N/P26S/D138Y/R190S/K417T/E484K/N501Y/H655Y/T1027I mutant expressed in Expi293F cells incubated for 300 sec by biolayer interferometry streptavidin sensor based assay. The procedure, abridged: as §1
A short description of experiment [3]: Competitive inhibition of biotinylated heparin binding to His-tagged SARS-COV-2 B.1.1.7 variant recombinant spike glycoprotein del69-70/del144/N501Y/A570D/D614G/P681H/T716I/S982A/D1118H mutant expressed in Expi293F cells assessed as inhibition constant incubated for 120 sec by biolayer interferometry streptavidin sensor based assay. The procedure, abridged: as §1

The nature of experiment [4]: Competitive inhibition of biotinylated heparin binding to His-tagged SARS-COV-2 B.1.1.7 variant recombinant spike glycoprotein del69-70/del144/N501Y/A570D/D614G/P681H/T716I/S982A/D1118H mutant expressed in Expi293F cells incubated for 120 sec by biolayer interferometry streptavidin sensor based assay. The procedure, abridged:
as §1

The nature of experiment [5]: Competitive inhibition of biotinylated heparin binding to His-tagged SARS-COV-2 P.1 variant recombinant spike glycoprotein L18F/T20N/P26S/D138Y/R190S/K417T/E484K/N501Y/H655Y/T1027I mutant expressed in Expi293F cells assessed as inhibition constant incubated for 300 sec by biolayer interferometry streptavidin sensor based assay. The gist of the method:
as §1

The nature of experiment [6]: Competitive inhibition of biotinylated heparin binding to His-tagged SARS-COV-2 B.1.351 variant recombinant spike glycoprotein D80A/D215G/K417N/E484K/N501Y/D614G/A701V mutant expressed in Expi293F cells assessed as inhibition constant incubated for 120 sec by biolayer interferometry streptavidin sensor based assay. The procedure, abridged:
as §1

Structures are written as SMILES.

Usually IC50 stands for the concentration at which inhibition is half-maximal. As a reminder, the Ki is the dissociation constant of the complex between target and ligand, obtained from inhibition or displacement. In the case of `CCCCCCCCO[C@H]1O[C@@H](C)[C@@H](O[C@@H]2O[C@@H](C)[C@@H](O[C@@H]3O[C@@H](C)[C@@H](O[C@@H]4O[C@@H](C)[C@@H](OS(=O)(=O)O)[C@@H](OS(=O)(=O)O)[C@@H]4OS(=O)(=O)O)[C@@H](OS(=O)(=O)O)[C@@H]3OS(=O)(=O)O)[C@@H](OS(=O)(=O)O)[C@@H]2OS(=O)(=O)O)[C@@H](OS(=O)(=O)O)[C@@H]1OS(=O)(=O)O`, the IC50 was 85.9 µM in experiment [1], 65.6 µM in experiment [2] and 35 µM in experiment [4]. Besides, the values for the Ki in experiment [3], in experiment [5] and in experiment [6] were 10.1 µM, 6.98 µM and 6.67 µM, respectively.
